Results as given in ChEMBL document CHEMBL1124668, “Solid-phase synthesis of 16 potent (selective and nonselective) in vivo antagonists of oxytocin” (J Med Chem, 1989).
Starred links: 1 amine or outer side, 2 acyl side, 3 side chain; linkers in the order of their positions; H or OH if unused. Positions of bridges follow the written chain, without caps; N, C: chain ends. Non-standard residues stand in square brackets, D forms with d. Residues, ends and D or L forms follow the SMILES beside them. X1 = O=C(CC1(S[*:2])CCCCC1)[*:1]; Orn = NCCC[C@H](N)C(=O)O

Tests used:
[1] = tested on: Rattus norvegicus; experiment: (§1) Antivasopressor activity in vivo in phenoxybenzamine pre-treated rats.; type: functional
Summary of the method: (§2)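 Rats pretreated with phenoxybenzamine, under urethane anesthesia; antagonist given iv; agonist USP Posterior Pituitary Reference Standard; read-out is pressor response. Effective dose (nmol/kg) is the dose that cuts the response to 2X units of agonist to that of 1X unit, interpolated semilogarithmically from bracketing doses. pA2 assumes a 67 mL/kg distribution volume. SEM is given where there are ≥4 independent estimates.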

[2] = tested on: Rattus norvegicus; experiment: In vivo inhibition of estrogen induced changes in interuterine pressure in rats.; type: functional
Summary of the method: (§3)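 Rats pretreated with estrogen, under urethane anesthesia; antagonist given iv; read-out is change in integrated intrauterine pressure; agonist synthetic oxytocin. Effective dose (nmol/kg) is the dose that cuts the response to 2X units of agonist to the response to 1X unit, interpolated on a semilog scale from doses above and below it. pA2 is derived assuming a 67 mL/kg distribution volume.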

[3] = tested on: Rattus norvegicus; experiment: Antidiuretic activity in rats as intravenous dose required for reduction of 2x agonist response to equal 1x effect in estrogen pretreated rats; type: functional, Urine
[4] = tested on: Rattus norvegicus; experiment: Antioxytocic potencies (change in interuterine pressure) in vivo in estrogen pre-treated rats.; type: functional, organism-based; conditions: read-out: pA2 (converted); summary of the method: as §3
[5] = tested on: Rattus norvegicus; experiment: Antiantidiuretic activity in vivo in hydrated rats under ethanol anaesthesia.; type: functional, organism-based; conditions: Urine, read-out: pA2 (converted)
Summary of the method: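 Hydrated rats under ethanol anaesthesia; antagonist given iv against the USP Posterior Pituitary Reference Standard as agonist. Effective dose (nmol/kg) is the dose that cuts the response to 2x units of agonist to equal the response to 1x unit. It is estimated by interpolation on a semilog scale between doses above and below it. pA2 assumes a volume of distribution of 67 mL/kg. Where SEM is given, n ≥4 estimates.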

[6] = species: Rattus norvegicus; experiment: Antioxytoxic activity in vitro in isolated uteri from estrogen pretreated rats suspended in Mg supplemented Dyke-Hastings solution.; type: functional; conditions: read-out: pA2 (converted)
Summary of the method: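 Isolated rat uterus in bath medium with Mg2+; agonist USP Posterior Pituitary Reference Standard. pA2 is the −log of the effective molar antagonist concentration that reduces the response to a dose of agonist to the response to half that dose. It is interpolated semilogarithmically from concentrations above and below it. SEM is given where there are ≥4 independent estimates.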

[7] = species: Rattus norvegicus; experiment: Antioxytoxic activity in vitro in isolated uteri from estrogen pretreated rats suspended in Mg-free Dyke-Hastings solution.; conditions: read-out: pA2 (converted)
[8] = tested on: Rattus norvegicus; experiment: as §1; type: functional, organism-based; conditions: read-out: pA2 (converted); summary of the method: as §2

| SMILES | ED [1] [nM/kg] | ED [2] [nM/kg] | ED [3] [nM/kg] | Kb [4] [nM] | Kb [5] [nM] | Kb [6] [nM] | Kb [7] [nM] | Kb [8] [nM] |
| --- | --- | --- | --- | --- | --- | --- | --- | --- |
| COc1ccc(C[C@H]2NC(=O)CC3(CCCCC3)SSC[C@@H](C(=O)N3CC=C[C@H]3C(=O)N[C@@H](CCCN=C(N)N)C(=O)NCC(N)=O)NC(=O)[C@H](CC(N)=O)NC(=O)[C@H](C(C)C)NC(=O)[C@H](Cc3ccccc3)NC2=O)cc1 | 0.55 | 1.17 | 1.7 |  |  |  |  |  |
| COc1ccc(C[C@@H]2NC(=O)CC3(CCCCC3)SSC[C@@H](C(=O)N3CCC[C@H]3C(=O)N[C@@H](CCCN=C(N)N)C(=O)NCC(N)=O)NC(=O)[C@H](CC(N)=O)NC(=O)[C@H](C(C)C)NC(=O)[C@H](Cc3ccccc3)NC2=O)cc1 [listing 1 of 2 here] |  |  |  | 115 | 44.7 | 13.5 | 4.37 |  |
| COc1ccc(C[C@@H]2NC(=O)CC3(CCCCC3)SSC[C@@H](C(=O)N3CCC[C@H]3C(=O)N[C@@H](CCCN=C(N)N)C(=O)NCC(N)=O)NC(=O)[C@H](CC(N)=O)NC(=O)[C@H](C(C)C)NC(=O)[C@H](Cc3ccccc3)NC2=O)cc1 [listing 2 of 2 here] | 0.29 | 8 | 3.1 |  |  |  |  |  |
| CC[C@H](C)[C@@H]1NC(=O)[C@H](Cc2ccc(OC)cc2)NC(=O)CC2(CCCCC2)SSC[C@@H](C(=O)N2CCC[C@H]2C(=O)N[C@@H](CCCN)C(=O)NCC(N)=O)NC(=O)[C@H](CC(N)=O)NC(=O)[C@H](CCC(N)=O)NC1=O (Y(Me)IQNCP[Orn]G-NH2; linker N-5 via X1) | 0.8 | 4.2 | 0.01 |  |  |  |  |  |
| CC[C@H](C)[C@@H]1NC(=O)[C@H](Cc2ccc(OC)cc2)NC(=O)CC2(CCCCC2)SSC[C@@H](C(=O)N2CCC[C@H]2C(=O)N[C@@H](CCCN)C(N)=O)NC(=O)[C@H](CC(N)=O)NC(=O)[C@H]([C@@H](C)O)NC1=O (Y(Me)ITNCP[Orn]-NH2; linker N-5 via X1) |  |  |  | 24.5 | ~1580 | 2.75 | 6.76 | 105 |
| CC[C@H](C)[C@@H]1NC(=O)[C@H](Cc2ccc(OC)cc2)NC(=O)CC2(CCCCC2)SSC[C@@H](C(=O)N2CCC[C@H]2C(=O)N[C@@H](CCCN)C(=O)O)NC(=O)[C@H](CC(N)=O)NC(=O)[C@H]([C@@H](C)O)NC1=O (Y(Me)ITNCP[Orn]-OH; linker N-5 via X1) |  |  |  | 20.4 | ~5010 | 5.75 | 12.9 | 331 |
| CC[C@H](C)[C@@H]1NC(=O)[C@H](Cc2ccc(OC)cc2)NC(=O)CC2(CCCCC2)SSC[C@@H](C(=O)N2CCC[C@H]2C(=O)N[C@@H](CCCN)C(=O)NCC(N)=O)NC(=O)[C@H](CC(N)=O)NC(=O)[C@H]([C@@H](C)O)NC1=O (Y(Me)ITNCP[Orn]G-NH2; linker N-5 via X1) |  |  |  | 28.2 | ~5010 | 3.89 | 9.55 | 141 |
| CCOc1ccc(C[C@H]2NC(=O)CC3(CCCCC3)SSC[C@@H](C(=O)N3CCC[C@H]3C(=O)N[C@@H](CCCCN)C(=O)NCC(N)=O)NC(=O)[C@H](CC(N)=O)NC(=O)[C@H](C(C)C)NC(=O)[C@H](Cc3ccccc3)NC2=O)cc1 ([dY](Et)FVNCPKG-NH2; linker N-5 via X1) [listing 1 of 2 here] |  |  |  | 26.9 | 19.1 | 10.5 | 13.5 | 6.92 |
| CCOc1ccc(C[C@H]2NC(=O)CC3(CCCCC3)SSC[C@@H](C(=O)N3CCC[C@H]3C(=O)N[C@@H](CCCCN)C(=O)NCC(N)=O)NC(=O)[C@H](CC(N)=O)NC(=O)[C@H](C(C)C)NC(=O)[C@H](Cc3ccccc3)NC2=O)cc1 ([dY](Et)FVNCPKG-NH2; linker N-5 via X1) [listing 2 of 2 here] | 0.48 | 1.9 | 1.5 |  |  |  |  |  |
| CCOc1ccc(C[C@H]2NC(=O)CC3(CCCCC3)SSC[C@@H](C(=O)N3CCC[C@H]3C(=O)N[C@@H](CCCN=C(N)N)C(=O)NCC(N)=O)NC(=O)[C@H](CC(N)=O)NC(=O)[C@H](C(C)C)NC(=O)[C@H](Cc3ccccc3)NC2=O)cc1 ([dY](Et)FVNCPRG-NH2; linker N-5 via X1) [listing 1 of 2 here] |  |  |  | 33.9 | 15.5 |  |  | 6.03 |
| CCOc1ccc(C[C@H]2NC(=O)CC3(CCCCC3)SSC[C@@H](C(=O)N3CCC[C@H]3C(=O)N[C@@H](CCCN=C(N)N)C(=O)NCC(N)=O)NC(=O)[C@H](CC(N)=O)NC(=O)[C@H](C(C)C)NC(=O)[C@H](Cc3ccccc3)NC2=O)cc1 ([dY](Et)FVNCPRG-NH2; linker N-5 via X1) [listing 2 of 2 here] | 0.45 | 2.6 | 1.1 |  |  |  |  |  |
| CC[C@H](C)[C@@H]1NC(=O)C(Cc2ccc(OC)cc2)NC(=O)CC(C)(C)SSC[C@@H](C(=O)N2CCC[C@H]2C(=O)N[C@@H](CCCN=C(N)N)C(=O)NCC(N)=O)NC(=O)[C@H](CC(N)=O)NC(=O)[C@H](C(C)C)NC1=O (stereo in doubt) |  |  |  | 26.9 |  | 7.76 | 17.8 | 3.47 |
